Converted amounts (≈) assume the structure as drawn.
Assays:
Assay type in all cases: functional, cell-based
MCF7 = test: Cytotoxicity against human MCF7 cells assessed as cell growth inhibition after 72 hrs by MTT assay; settings: MCF7, 72 h
Summary of the method: (§1)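 MTT growth assay in human cancer lines (MCF-7, HepG2, BGC-823, HeLa, A549), 72 h after treatment; 5-fluorouracil as reference. IC50 (μg/mL) taken as concentration giving 50% growth inhibition versus untreated control.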

[1] = Cytotoxicity against human BCG823 cells assessed as cell growth inhibition after 72 hrs by MTT assay; settings: BCG823, 72 h; summary of the method: as §1
HeLa = test: Cytotoxicity against human HeLa cells assessed as cell growth inhibition after 72 hrs by MTT assay; summary of the method: as §1
A549 = test: Cytotoxicity against human A549 cells assessed as cell growth inhibition after 72 hrs by MTT assay; settings: A549, 72 h; summary of the method: as §1
HepG2 = test: Cytotoxicity against human HepG2 cells assessed as cell growth inhibition after 72 hrs by MTT assay; settings: HepG2, 72 h; summary of the method: as §1

`Cc1nc(N(C)C(=O)NC(=O)c2c(F)cccc2F)sc1C(=O)N/N=C/c1cccc(C(F)(F)F)c1` gave an IC50 (MCF7) of 28.1 µg/mL (≈ 53.6 µM), an IC50 [1] of 32.6 µg/mL (≈ 62.1 µM) and an IC50 (HeLa) of 26.8 µg/mL (≈ 51 µM). It also gave an IC50 (A549) of 30.3 µg/mL (≈ 57.7 µM) and an IC50 (HepG2) of 31.6 µg/mL (≈ 60.1 µM).
For `Cc1nc(N(C)C(=O)NC(=O)c2c(F)cccc2F)sc1C(=O)N/N=C/c1ccc(Cl)cc1`, the IC50 (HepG2) was greater than 100 µg/mL.
Molecule `COc1cc(/C=N/NC(=O)c2sc(N(C)C(=O)NC(=O)c3c(F)cccc3F)nc2C)cc(OC)c1OC` has an IC50 (HepG2) greater than 100 µg/mL.
With `CN(C(=O)NC(=O)c1ccccc1F)c1nc(C(F)(F)F)c(C(=O)N/N=C/c2cc(C(F)(F)F)cc(C(F)(F)F)c2)s1` the IC50 (MCF7) was 6.16 µg/mL (≈ 9.79 µM), the IC50 [1] was 4.23 µg/mL (≈ 6.72 µM) and the IC50 (HeLa) was 4.98 µg/mL (≈ 7.91 µM). The IC50 (A549) was 5.43 µg/mL (≈ 8.63 µM) and the IC50 (HepG2) was 4.47 µg/mL (≈ 7.1 µM).
With `CN(C(=O)NC(=O)c1c(F)cccc1F)c1nc(C(F)(F)F)c(C(=O)N/N=C/c2cccc(C(F)(F)F)c2)s1` the IC50 (MCF7) was 21.8 µg/mL (≈ 37.6 µM), the IC50 [1] was 25.9 µg/mL (≈ 44.6 µM) and the IC50 (HeLa) was 21.6 µg/mL (≈ 37.3 µM). For the same molecule, the IC50 (A549) was 27.6 µg/mL (≈ 47.6 µM) and the IC50 (HepG2) was 27.9 µg/mL (≈ 48.1 µM).
`CN(C(=O)NC(=O)c1ccc(Cl)cc1Cl)c1nc(C(F)(F)F)c(C(=O)N/N=C/c2cccc(C(F)(F)F)c2)s1` gave an IC50 (MCF7) of 10.7 µg/mL (≈ 17.5 µM), an IC50 [1] of 6.11 µg/mL (≈ 9.98 µM) and an IC50 (HeLa) of 9.6 µg/mL (≈ 15.7 µM). For the same molecule, the IC50 (A549) was 10.5 µg/mL (≈ 17.2 µM) and the IC50 (HepG2) was 11.2 µg/mL (≈ 18.3 µM).
In the case of `CN(C(=O)NC(=O)c1c(Cl)cccc1Cl)c1nc(C(F)(F)F)c(C(=O)N/N=C/c2ccccc2C(F)(F)F)s1`, the IC50 (MCF7) is reported as 6.24 µg/mL (≈ 10.2 µM), the IC50 [1] is reported as 4.12 µg/mL (≈ 6.73 µM) and the IC50 (HeLa) is reported as 5.23 µg/mL (≈ 8.54 µM). It also gave an IC50 (A549) of 12 µg/mL (≈ 19.6 µM) and an IC50 (HepG2) of 8.95 µg/mL (≈ 14.6 µM).
`CN(C(=O)NC(=O)c1cccc([N+](=O)[O-])c1)c1nc(C(F)(F)F)c(C(=O)N/N=C/c2ccccc2C(F)(F)F)s1` showed an IC50 (MCF7) of 4.73 µg/mL (≈ 8.04 µM), an IC50 [1] of 3.97 µg/mL (≈ 6.75 µM) and an IC50 (HeLa) of 4.15 µg/mL (≈ 7.05 µM). It also gave an IC50 (A549) of 5.45 µg/mL (≈ 9.26 µM) and an IC50 (HepG2) of 4.8 µg/mL (≈ 8.16 µM).
Molecule `CN(C(=O)NC(=O)c1ccccc1)c1nc(C(F)(F)F)c(C(=O)N/N=C/c2cccc([N+](=O)[O-])c2)s1` has an IC50 (MCF7) of 15.4 µg/mL (≈ 29.6 µM), an IC50 [1] of 13.6 µg/mL (≈ 26.1 µM) and an IC50 (HeLa) of 11.2 µg/mL (≈ 21.6 µM). For the same molecule, the IC50 (A549) was 20.7 µg/mL (≈ 39.7 µM) and the IC50 (HepG2) was 14.3 µg/mL (≈ 27.5 µM).
For `Cc1nc(N(C)C(=O)NC(=O)c2c(F)cccc2F)sc1C(=O)N/N=C/c1ccc(F)cc1`, the IC50 (HepG2) was greater than 100 µg/mL.
`CN(C(=O)NC(=O)c1ccc(Cl)cc1Cl)c1nc(C(F)(F)F)c(C(=O)N/N=C/c2ccc([N+](=O)[O-])cc2)s1` gave an IC50 (MCF7) of 6.74 µg/mL (≈ 11.4 µM), an IC50 [1] of 2.13 µg/mL (≈ 3.61 µM) and an IC50 (HeLa) of 5.12 µg/mL (≈ 8.69 µM). The IC50 (A549) was 6.44 µg/mL (≈ 10.9 µM) and the IC50 (HepG2) was 6.85 µg/mL (≈ 11.6 µM).
In the case of `CN(C(=O)NC(=O)c1cccc(C(F)(F)F)c1)c1nc(C(F)(F)F)c(C(=O)N/N=C/c2cccc(C(F)(F)F)c2)s1`, the IC50 (MCF7) is reported as 3.7 µg/mL (≈ 6.05 µM), the IC50 [1] is reported as 4.6 µg/mL (≈ 7.52 µM) and the IC50 (HeLa) is reported as 4.81 µg/mL (≈ 7.87 µM). The IC50 (A549) was 8.16 µg/mL (≈ 13.3 µM) and the IC50 (HepG2) was 5.79 µg/mL (≈ 9.47 µM).
In the case of `CN(C(=O)NC(=O)c1cccc(C(F)(F)F)c1)c1nc(C(F)(F)F)c(C(=O)N/N=C/c2cc(C(F)(F)F)cc(C(F)(F)F)c2)s1`, the IC50 (MCF7) is reported as 6.08 µg/mL (≈ 8.95 µM), the IC50 [1] is reported as 5.23 µg/mL (≈ 7.7 µM) and the IC50 (HeLa) is reported as 5.34 µg/mL (≈ 7.86 µM). For the same molecule, the IC50 (A549) was 8.2 µg/mL (≈ 12.1 µM) and the IC50 (HepG2) was 5.38 µg/mL (≈ 7.92 µM).
Work on `CN(C(=O)NC(=O)c1ccc(F)c(F)c1)c1nc(C(F)(F)F)c(C(=O)N/N=C/c2ccccc2C(F)(F)F)s1` yielded an IC50 (MCF7) of 8.21 µg/mL (≈ 14.2 µM), an IC50 [1] of 3.66 µg/mL (≈ 6.32 µM) and an IC50 (HeLa) of 9.24 µg/mL (≈ 15.9 µM). It also gave an IC50 (A549) of 6.96 µg/mL (≈ 12 µM) and an IC50 (HepG2) of 10.4 µg/mL (≈ 17.9 µM).
Molecule `Cc1nc(N(C)C(=O)NC(=O)c2c(F)cccc2F)sc1C(=O)N/N=C/c1ccccc1F` has an IC50 (HepG2) greater than 100 µg/mL.
`CN(C(=O)NC(=O)c1ccc([N+](=O)[O-])cc1)c1nc(C(F)(F)F)c(C(=O)N/N=C/c2ccc([N+](=O)[O-])cc2)s1` gave an IC50 (MCF7) of 9.24 µg/mL (≈ 16.3 µM), an IC50 [1] of 7.45 µg/mL (≈ 13.2 µM) and an IC50 (HeLa) of 8.42 µg/mL (≈ 14.9 µM). It also gave an IC50 (A549) of 8.98 µg/mL (≈ 15.9 µM) and an IC50 (HepG2) of 12.3 µg/mL (≈ 21.8 µM).
For `Cc1nc(N(C)C(=O)NC(=O)c2c(F)cccc2F)sc1C(=O)N/N=C/c1ccc(Cl)cc1Cl`, the IC50 (HepG2) was 70 µg/mL (≈ 133 µM).
Work on `CN(C(=O)NC(=O)c1ccccc1F)c1nc(C(F)(F)F)c(C(=O)N/N=C/c2cccc(C(F)(F)F)c2)s1` yielded an IC50 (MCF7) of 20.5 µg/mL (≈ 36.6 µM), an IC50 [1] of 16.3 µg/mL (≈ 29.1 µM) and an IC50 (HeLa) of 19.1 µg/mL (≈ 34.1 µM). The IC50 (A549) was 19.4 µg/mL (≈ 34.6 µM) and the IC50 (HepG2) was 20.3 µg/mL (≈ 36.2 µM).
In the case of `CN(C(=O)NC(=O)c1ccc(Cl)cc1Cl)c1nc(C(F)(F)F)c(C(=O)N/N=C/c2ccc(C(F)(F)F)cc2)s1`, the IC50 (MCF7) is reported as 8.42 µg/mL (≈ 13.8 µM), the IC50 [1] is reported as 3.08 µg/mL (≈ 5.03 µM) and the IC50 (HeLa) is reported as 7.99 µg/mL (≈ 13 µM). For the same molecule, the IC50 (A549) was 9.4 µg/mL (≈ 15.4 µM) and the IC50 (HepG2) was 12.4 µg/mL (≈ 20.3 µM).
Work on `CN(C(=O)NC(=O)c1ccc(Cl)cc1Cl)c1nc(C(F)(F)F)c(C(=O)N/N=C/c2ccccc2C(F)(F)F)s1` yielded an IC50 (MCF7) of 9.12 µg/mL (≈ 14.9 µM), an IC50 [1] of 5.73 µg/mL (≈ 9.36 µM) and an IC50 (HeLa) of 9 µg/mL (≈ 14.7 µM). For the same molecule, the IC50 (A549) was 15.3 µg/mL (≈ 25 µM) and the IC50 (HepG2) was 10.7 µg/mL (≈ 17.4 µM).

Source: ChEMBL document CHEMBL3813688, “Synthesis, antitumor activity and mechanism of action of novel 1,3-thiazole derivatives containing hydrazide-hydrazone and carboxamide moiety” (Bioorg Med Chem Lett, 2016)
